Measured values reported in PMC4334291 (Journal of Chemical Information and Modeling, 2014).

What was measured:
[1] = test system: S. epidermidis ATCC 12228; assay: Bacterial growth assay, S. epidermidis; type: cell-based, Staphylococcus epidermidis; details: 100 μM, after 6 h
Outline: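 Overnight culture at 37 °C and 300 rpm in 1% peptone, 1% beef extract, 0.5% NaCl (pH 7.1), diluted 15×. Grown at 37 °C and 300 rpm with test compound at 100 μM, 0.3% DMSO (negative control) or ampicillin 100 μg/mL (positive control). A595 read at 6 h. Four independent experiments, mean ± SEM, Bonferroni all-pair comparison.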

SH-SY5Y cells = assay: Mammalian cells growth/toxicity assay; type: cell-based, human; details: data not shown; 2 days
E. coli JM109 = assay: Bacterial growth assay, E. coli JM109; type: cell-based; details: data not shown
Outline: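 JM109 culture handled as follows: overnight growth at 37 °C, 300 rpm, in 0.5% yeast extract/1% tryptone/0.5% NaCl medium (pH 7.0), then 10× dilution. Incubated at 37 °C, 300 rpm, in medium with test compound, 0.3% DMSO as negative control or ampicillin as positive control. Culture absorbance at 595 nm read after 4, 6 and 8 h.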

E. coli BL21 = assay: Bacterial growth assay, E. coli BL21; type: cell-based; details: 100 μM, 4 and 8 h
Outline: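 E. coli BL21 grown overnight at 37 °C and 300 rpm in 0.5% yeast extract, 1% tryptone, 0.5% NaCl (pH 7.0), then diluted 10×. Grown at 37 °C and 300 rpm with test compound at 100 μM, 0.3% DMSO (negative control) or ampicillin 100 μM (positive control). A595 read at 4, 6 and 8 h. Four independent experiments, mean ± SEM, Dunnett's test.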

MDCK cells = assay: Mammalian cells growth/toxicity assay; type: cell-based, Canine; details: 30 μM, 1 day
Outline: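 MDCK cells kept in DMEM with 10% FBS, penicillin/streptomycin and 2 mM L-glutamine. Seeded at 5.0 × 10^3 cells/well for 6 h (37 °C, 5% CO2), then starved overnight in 0.25% FBS DMEM. Exposed for 1 day to test compound at 30 μM or ampicillin 30 μM (negative control). CCK-8 added; A450 of WST-8 formazan read after 3 h. Four independent experiments, mean ± SEM, Dunnett's test.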

wild-type saDHFR = wild-type saDHFR (Staphylococcus aureus, UniProt P0A017); assay: S. aureus DHFR enzymatic assay; type: biochemical
Chain of wild-type saDHFR (P0A017 whole entry): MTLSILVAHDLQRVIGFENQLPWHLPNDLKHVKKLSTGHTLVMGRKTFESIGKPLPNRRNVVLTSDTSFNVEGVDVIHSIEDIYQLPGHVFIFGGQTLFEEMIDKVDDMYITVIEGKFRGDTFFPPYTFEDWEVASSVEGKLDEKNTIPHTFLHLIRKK

Solubility in DMSO = type: physicochemical; details: at 100 μM in DMSO

Compound: O=C(O)CN1C(=O)C(=C2C(=O)N(Cc3ccc(Cl)cc3)c3ccccc32)SC1=S [KB1, {5-[1-(4-chlorobenzyl)-2-oxo-1,2-dihydro-3H-indol-3-ylidene]-4-oxo-2-thioxo-1,3-thiazolidin-3-yl}acetic acid]
- Inhibitory effect on the growth of S. epidermidis [1]: strong inhibitory effects
- Cell death induced in SH-SY5Y cells (SH-SY5Y cells): 43.3%
- Inhibitory effect on the growth of E. coli JM109 (E. coli JM109): did not show inhibitory effects
- Inhibitory effect on the growth of E. coli BL21 (E. coli BL21): did not show inhibitory effects
- Toxic effects on MDCK cells (MDCK cells): did not show any toxic effects

Compound: O=C(O)CCCN1C(=O)C(=C2C(=O)N(Cc3ccc(Cl)cc3)c3ccccc32)SC1=S [KBS1, 4-{5-[1-(4-chlorobenzyl)-2-oxo-1,2-dihydro-3H-indol-3-ylidene]-4-oxo-2-thioxo-1,3-thiazolidin-3-yl}butanoic acid]
- Inhibitory effect on the growth of S. epidermidis [1]: significant inhibitory effects
- Cell death induced in SH-SY5Y cells (SH-SY5Y cells): 35.4–52.1%
- Inhibitory effect on the growth of E. coli JM109 (E. coli JM109): no inhibitory effects
- IC50 (wild-type saDHFR): 460 ± 170 nM
- Inhibitory effect on the growth of E. coli BL21 (E. coli BL21): no inhibitory effects
- Toxic effects on MDCK cells (MDCK cells): weak toxic effect

Compound: Cc1ccc(CN2C(=O)C(=C3SC(=S)N(CC(=O)O)C3=O)c3ccccc32)cc1 [KBS2, {5-[1-(4-methylbenzyl)-2-oxo-1,2-dihydro-3H-indol-3-ylidene]-4-oxo-2-thioxo-1,3-thiazolidin-3-yl}acetic acid]
- Solubility in DMSO (Solubility in DMSO): not soluble

Compound: O=C(O)CN1C(=O)C(=C2C(=O)N(Cc3ccccc3Cl)c3ccccc32)SC1=S [KBS3, {5-[1-(2-chlorobenzyl)-2-oxo-1,2-dihydro-3H-indol-3-ylidene]-4-oxo-2-thioxo-1,3-thiazolidin-3-yl}acetic acid]
- Inhibitory effect on the growth of S. epidermidis [1]: significant inhibitory effects
- Cell death induced in SH-SY5Y cells (SH-SY5Y cells): 35.4–52.1%
- Inhibitory effect on the growth of E. coli JM109 (E. coli JM109): no inhibitory effects
- Inhibitory effect on the growth of E. coli BL21 (E. coli BL21): no inhibitory effects
- Toxic effects on MDCK cells (MDCK cells): did not exhibit toxic effects

Compound: O=C(O)CCN1C(=O)C(=C2C(=O)N(Cc3ccc(F)cc3)c3ccccc32)SC1=S [KBS4, 3-{5-[1-(4-fluorobenzyl)-2-oxo-1,2-dihydro-3H-indol-3-ylidene]-4-oxo-2-thioxo-1,3-thiazolidin-3-yl}propanoic acid]
- Inhibitory effect on the growth of S. epidermidis [1]: significant inhibitory effects
- Cell death induced in SH-SY5Y cells (SH-SY5Y cells): 35.4–52.1%
- Inhibitory effect on the growth of E. coli JM109 (E. coli JM109): no inhibitory effects
- Inhibitory effect on the growth of E. coli BL21 (E. coli BL21): no inhibitory effects
- Toxic effects on MDCK cells (MDCK cells): did not exhibit toxic effects

Compound: CCOCCCN1C(=O)C(=C2C(=O)N(Cc3ccc(Cl)cc3)c3ccccc32)SC1=S [KBS5, 1-(4-chlorobenzyl)-3-[3-(3-ethoxypropyl)-4-oxo-2-thioxo-1,3-thiazolidin-5-ylidene]-1,3-dihydro-2H-indol-2-one]
- Inhibitory effect on the growth of S. epidermidis [1]: inactive
